Test [1] is filed under the species Rattus norvegicus. The test can be described thus: Percent decrease in triglyceride (TG) after 7 days at 0.05 percent in the diet of SD male rats in comparison to control animals. The format is functional. Summed up: (§1)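 Normal SD male rats, five per group. Compound mixed into CE-2 powder diet at 50 mg/100 g (mg %), fed ad libitum for 7 days; controls received plain CE-2 powder. Total serum cholesterol measured by the Zak method and triglyceride by the Van Handel method after the feeding period. Activity expressed as percent depression versus the control-group mean. Single experiments.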

For test [2], the species on record is Rattus norvegicus. The test can be described thus: Percent decrease in serum cholesterol (Cho) after 7 days at 0.05 percent in the diet of SD male rats in comparison to control animals. Type of test: functional. Put shortly: as §1

On to `CCCCCCCCOC(=O)Cc1nc(-c2ccc(F)cc2)oc1-c1ccsc1`, for which the Reduction in the test listed under Rattus norvegicus [1] came out at 13%; in the test listed under Rattus norvegicus [2], 12%.

On to `CCOC(=O)Cc1nc(-c2ccc(C)cc2)oc1-c1cccs1`, for which the Reduction in the test filed under Rattus norvegicus [1] was -14%; in the test listed under Rattus norvegicus [2] it was 9%.

Regarding `O=C(O)Cc1nc(-c2ccc(F)cc2)oc1-c1ccsc1`, the Reduction turned out to be 39% in the test filed under Rattus norvegicus [1] and 23% in the test listed under Rattus norvegicus [2].

As to `CCCCCCCCCCCCCCCCCCOC(=O)Cc1nc(-c2ccc(F)cc2)oc1-c1ccsc1`, the Reduction in the test filed under Rattus norvegicus [1] is 26%; in the test filed under Rattus norvegicus [2], 18%.

For `CCOC(=O)Cc1nc(-c2ccc(Cl)cc2)oc1-c1ccsc1`, the values for the Reduction in the test filed under Rattus norvegicus [1] and in the test listed under Rattus norvegicus [2] were 47% and 16%, respectively.

In the case of `CCOC(=O)C(C)(C)Oc1ccc(Cl)cc1` [CLOFIBRATE], the Reduction in the test filed under Rattus norvegicus [1] is listed as 16%; in the test filed under Rattus norvegicus [2] it was 15%.
